The source of these data is PubChem BioAssay.

Activity calls are given as the source filed them.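 How the source made its calls, unless noted: active means viability at or under a set limit in both replicates, limit being median viability minus 3 SD (cut at about 48% in these data, passing the limit was not always enough); inconclusive means at or under the limit in just one replicate; inactive means at or above the limit in both replicates.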

Test [1] is described as follows: reduced viability of SK-BR-3 breast cancer cells – cell-based, 24 h, human, pilot screen (AID 572;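 active means viability at or below 10% of carrier control in both of two separate runs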;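 further: compound exposure lasted between 18 and 24 h rather than exactly 24 h; 100% = carrier-treated control wells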). The settings on record: SK-BR-3 viability, CellTiter-Glo luminescence, at 10 µM, stronger effect = lower value.
Test [2] is described as follows: HUVEC growth inhibition – cell-based, human, primary screen (AID 575;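 active means viability at or below 30% in both replicate assays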;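 further: 100% = median of untreated cell wells with 0.1% DMSO on each plate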). To be noted: HUVEC proliferation, CellTiter-Glo luminescence, 72 h; at 10 µM; stronger effect = lower value. The procedure, abridged:
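Test system: primary human umbilical vein endothelial cells; medium: endothelial basal medium with 2% FBS plus growth supplements; dosing: 10 µM compound only; times: 72 h treatment at 37 °C; signal: CTG luminescence; read-out: % viability relative to median vehicle-well signal on each plate; control set: vehicle and MePR control wells; plate: 384-well, collagen-coated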
For orientation: Cellular ATP, detected with luciferase, serves as a proxy for viable cell number.

A short description of test [3]: H69AR cell proliferation blockers – human, duplicate replicates, primary screen (AID 580).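 Further: 100% = mean luminescence of untreated wells and 0% = no signal.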 To be noted: H69AR lung tumor cells viability, ATP luminescence, 72 h; at 10 µM; stronger effect = lower value.
The nature of test [4]: MRP1 drug-resistance reversers in H69AR cells – cell-based, doxorubicin co-treatment, pilot screen (AID 601;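 active means viability loss from added drug above about 55%, and viability with drug at most 40%, in both replicates, limit read from the data, passing the limit was not always enough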). The settings on record: CellTiter-Glo, 72 h, at 10 µM; for differential viability (reversal): stronger effect = higher value.
Test [5] can be described thus: yeast transport mutant growth inhibition pilot in 384-well plates, post-Golgi transport modulator project (AID 636; in the data active means inhibition above about 31%). To be noted: absorbance 615 nm, about 18 h, stronger effect = higher value.
The nature of test [6]: growth suppression of yeast trafficking mutant, preliminary HTS, modulators of trafficking downstream of Golgi apparatus project, 1536-format plate, OD 615 nm (AID 637; in the data active means inhibition above about 30%). To be noted: yeast transport mutant growth, absorbance 615 nm, 18 h; stronger effect = higher value.
Where [7] appears, read: H69AR cells + 2 uM doxorubicin, measured here: viability with 2 uM doxorubicin, stronger effect = lower value.
[8] abbreviates: H69AR cells, compound alone cytotoxicity.

As for `O=C(CCNS(=O)(=O)c1ccc(Br)s1)N1CCCCC1`, the viability (as a rule, a read-out of living cells in per cent, often relative to untreated cells) is 90% (inactive) in test [1]; 107% (inactive) in test [2]; 94.2% (inactive) in test [3]; 86.5% in test [4] (setting [7]); 94.2% in test [4] (setting [8]). For the same compound, in test [4] (H69AR cells + 2 uM doxorubicin), the differential viability (reversal) is 7.65% (inactive). Also, the results for the inhibition in test [5] and in test [6] were -6.03% (inactive) and -4.19% (inactive), respectively.
As to `CC(C)OC(=O)C1C2C=CC3(CN(Cc4cccs4)C(=O)C13)O2` (stereo not drawn), the viability in test [1] is 89% (inactive); in test [2] it was 96.7% (inactive); in test [3] it was 90.1% (inactive); in test [4] (setting [7]), 93.8%; in test [4] (setting [8]), 90.1%. Besides, the differential viability (reversal) in test [4] (H69AR cells + 2 uM doxorubicin) is -3.73% (inactive). Moreover, the values for the inhibition in test [5] and in test [6] were -6.44% (inactive) and 2.42% (inactive), respectively.
In the case of `Cc1nc(NC2=NCN(CCCN3CCOCC3)CN2)nc2c(C)cccc12`, the viability in test [1] was 158% (inactive); in test [2] it was 67.4% (inactive); in test [3] it was 53.4% (inactive); in test [4] (setting [7]), 65.8%; in test [4] (setting [8]) it was 53.4%. Besides, the differential viability (reversal) in test [4] (H69AR cells + 2 uM doxorubicin) is -12.3% (inactive). For the same compound, the inhibition (commonly the relative decrease from the control value, in per cent) in test [5] was -4.34% (inactive); in test [6], 0.16% (inactive).
With `CC(=O)Nc1ccc(NC(=O)Cn2cc3c(n2)CCC(C)C3)cc1` (stereo not drawn), the viability in test [1] is 108% (inactive); in test [2], 103% (inactive); in test [3], 90.6% (inactive); in test [4] (setting [7]) it was 94.6%; in test [4] (setting [8]) it was 90.6%. Moreover, the differential viability (reversal) in test [4] (H69AR cells + 2 uM doxorubicin) was -4.05% (inactive). Also, the inhibition in test [5] was -8.24% (inactive); in test [6], -8.73% (inactive).
For `c1ccc(OCCCn2nnc(-c3ccncc3)n2)cc1`, the viability in test [1] was 109% (inactive); in test [2], 108% (inactive); in test [3], 95.8% (inactive); in test [4] (setting [7]), 96.8%; in test [4] (setting [8]), 95.8%. Also, in test [4] (H69AR cells + 2 uM doxorubicin), the differential viability (reversal) is -1.02% (inactive). The inhibition in test [5] is -5.21% (inactive); in test [6], 4.73% (inactive).
Take `CN/C=C1\C(=O)C(C)(C)Oc2ccc3ccc(=O)oc3c21`: the viability in test [1] was 112% (inactive); in test [2] it was 91.5% (inactive); in test [3] it was 87.9% (inactive); in test [4] (setting [7]), 87.7%; in test [4] (setting [8]), 87.9%. For the same compound, the differential viability (reversal) in test [4] (H69AR cells + 2 uM doxorubicin) is 0.24% (inactive). Moreover, the values for the inhibition in test [5] and in test [6] were -6.53% (inactive) and 0.18% (inactive), respectively.
Take `O=C(NC1CC1)c1ccc(S(=O)(=O)NCC2CCCCC2)cc1`: the viability was 112% (inactive) in test [1]; 79.4% (inactive) in test [2]; 102% (inactive) in test [3]; 97% in test [4] (setting [7]); 102% in test [4] (setting [8]). Besides, in test [4] (H69AR cells + 2 uM doxorubicin), the differential viability (reversal) was 5.06% (inactive). For the same compound, the values for the inhibition in test [5] and in test [6] were -6.85% (inactive) and -0.32% (inactive), respectively.
Consider `COCCCN(Cc1ccccn1)S(=O)(=O)Cc1ccccc1`, for which the viability is 130% (inactive) in test [1]; 83.5% (inactive) in test [2]; 105% (inactive) in test [3]; 86.7% in test [4] (setting [7]); 105% in test [4] (setting [8]). Also, in test [4] (H69AR cells + 2 uM doxorubicin), the differential viability (reversal) was 17.9% (inactive). Also, the inhibition in test [5] is -4.11% (inactive); in test [6] it was -9.68% (inactive).
For `Cc1ccc2c(c1)CCCN2C(=O)c1ccc2c(c1)OCO2`, the viability is 48% (inactive) in test [1]; 108% (inactive) in test [2]; 101% (inactive) in test [3]; 110% in test [4] (setting [7]); 101% in test [4] (setting [8]). Further, the differential viability (reversal) in test [4] (H69AR cells + 2 uM doxorubicin) is -8.85% (inactive). Further, the inhibition was -8.63% (inactive) in test [5] and -6.18% (inactive) in test [6].
`COc1cccc(NS(=O)(=O)c2ccc3[nH]cc(C(=O)NC4CC4)c(=O)c3c2)c1`: the viability was 101% (inactive) in test [1]; 70.3% (inactive) in test [2]; 70.1% (inactive) in test [3]; 85.7% in test [4] (setting [7]); 70.1% in test [4] (setting [8]). In addition, the differential viability (reversal) in test [4] (H69AR cells + 2 uM doxorubicin) is -15.6% (inactive). Further, the inhibition in test [5] was -1.04% (inactive); in test [6], 2.13% (inactive).
As to `COc1cc2c(cc1OC)CN(C(=O)COc1ccc(C)c(C)c1)CC2`, the viability is 94% (inactive) in test [1]; 91.4% (inactive) in test [2]; 83.9% (inactive) in test [3]; 89.5% in test [4] (setting [7]); 83.9% in test [4] (setting [8]). In test [4] (H69AR cells + 2 uM doxorubicin), the differential viability (reversal) was -5.58% (inactive). The results for the inhibition in test [5] and in test [6] were -7.95% (inactive) and 1.29% (inactive), respectively.
